For test [1], the system named is Streptococcus pneumoniae. Briefly: Antibacterial activity against MLSB-resistant Streptococcus pneumoniae 205 by broth microdilution method. The format is functional. A digest of the protocol:
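MIC measured by broth microdilution following CLSI guidelines for S. pneumoniae; erythromycin-susceptible and erythromycin-resistant pneumococcal strains tested, with clarithromycin as comparator in every run.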

Test [2] has as its system Streptococcus pneumoniae. Briefly: Antibacterial activity against erythromycin-susceptible Streptococcus pneumoniae ATCC 49619 by broth microdilution method. It is filed as functional. A digest of the protocol:
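MIC read by broth microdilution following CLSI guidelines for S. pneumoniae; clarithromycin run alongside as comparator in all assays.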

SMILES strings stand for the structures. Converted amounts (≈) assume the structure as drawn. A value given as a limit tells only on which side of the number the result lay.

As for `CO[C@]1(C)C[C@@H](C)C(=O)[C@H](C)CN(C)CCOC(=O)[C@H](C)[C@@H](O[C@H]2C[C@@](C)(OC)[C@@H](O)[C@H](C)O2)[C@H](C)[C@H]1O[C@@H]1O[C@H](C)C[C@H](N(C)C)[C@H]1O`, the MIC was greater than 128 µg/mL in test [1] and 32 µg/mL (≈ 45.5 µM) in test [2].
Taken in the same sequence, the figures for `CO[C@]1(C)C[C@H](O[C@H]2[C@H](C)[C@@H](O[C@@H]3O[C@H](C)C[C@H](N(C)C)[C@H]3O)[C@](C)(O)C[C@@H](C)[C@H](N)[C@H](C)CN(C)CCOC(=O)[C@@H]2C)O[C@@H](C)[C@@H]1O` were greater than 128 µg/mL and 2 µg/mL (≈ 2.9 µM).
For the compound `CO[C@]1(C)C[C@H](O[C@H]2[C@H](C)[C@@H](O[C@@H]3O[C@H](C)C[C@H](N(C)C)[C@H]3O)[C@](C)(O)C[C@@H](C)[C@H](N)[C@H](C)CN(C)C[C@H](COCc3ccccc3)OC(=O)[C@@H]2C)O[C@@H](C)[C@@H]1O`, the MIC in test [1] was greater than 128 µg/mL; in test [2], 0.12 µg/mL (≈ 0.148 µM).
On the same counts, the results for `CO[C@]1(C)C[C@@H](C)[C@H](O)[C@H](C)CN(C)[C@@H](CN)COC(=O)[C@H](C)[C@@H](O[C@H]2C[C@@](C)(OC)[C@@H](O)[C@H](C)O2)[C@H](C)[C@H]1O[C@@H]1O[C@H](C)C[C@H](N(C)C)[C@H]1O` are greater than 128 µg/mL and 64 µg/mL (≈ 87.2 µM).
Regarding `CCN(CC)C[C@H]1COC(=O)[C@H](C)[C@@H](O[C@H]2C[C@@](C)(OC)[C@@H](O)[C@H](C)O2)[C@H](C)[C@@H](O[C@@H]2O[C@H](C)C[C@H](N(C)C)[C@H]2O)[C@](C)(OC)C[C@@H](C)[C@H](O)[C@H](C)CN1C`, the MIC in test [1] is greater than 128 µg/mL; in test [2], 128 µg/mL (≈ 162 µM).
On to `CCN(CCNC(=O)O[C@H]1[C@H](C)O[C@@H](O[C@H]2[C@H](C)[C@@H](O[C@@H]3O[C@H](C)C[C@H](N(C)C)[C@H]3O)[C@](C)(O)C[C@@H](C)[C@H](N)[C@H](C)CN(C)CCOC(=O)[C@@H]2C)C[C@@]1(C)OC)[C@@H](C)c1ccccc1OC`, for which the values for the minimal inhibitory concentration (MIC) in test [1] and in test [2] were 0.5 µg/mL (≈ 0.533 µM) and 0.12 µg/mL (≈ 0.128 µM), respectively.
In the case of `CO[C@]1(C)C[C@@H](C)[C@H](O)[C@H](C)CN(C)[C@H](COCc2ccccc2)COC(=O)[C@H](C)[C@@H](O[C@H]2C[C@@](C)(OC)[C@@H](O)[C@H](C)O2)[C@H](C)[C@H]1O[C@@H]1O[C@H](C)C[C@H](N(C)C)[C@H]1O`, the MIC in test [1] worked out at 64 µg/mL (≈ 77.6 µM); in test [2], 4 µg/mL (≈ 4.85 µM).
On the same counts, the results for `CCN(CCNC(=O)O[C@H]1[C@H](C)O[C@@H](O[C@H]2[C@H](C)[C@@H](O[C@@H]3O[C@H](C)C[C@H](N(C)C)[C@H]3O)[C@](C)(O)C[C@@H](C)[C@H](N)[C@H](C)CN(C)C[C@H](COCc3ccccc3)OC(=O)[C@@H]2C)C[C@@]1(C)OC)[C@@H](C)c1ccccc1OC` are 0.25 µg/mL (≈ 0.236 µM) and 0.12 µg/mL (≈ 0.113 µM).
Take `CO[C@]1(C)C[C@@H](C)[C@H](O)[C@H](C)CN(C)CCOC(=O)[C@H](C)[C@@H](O[C@H]2C[C@@](C)(OC)[C@@H](O)[C@H](C)O2)[C@H](C)[C@H]1O[C@@H]1O[C@H](C)C[C@H](N(C)C)[C@H]1O`: the MIC in test [1] was greater than 128 µg/mL; in test [2], 2 µg/mL (≈ 2.84 µM).
On the same counts, the results for `CO[C@]1(C)C[C@@H](C)[C@H](O)[C@H](C)CN(C)[C@@H](COCc2ccccc2)COC(=O)[C@H](C)[C@@H](O[C@H]2C[C@@](C)(OC)[C@@H](O)[C@H](C)O2)[C@H](C)[C@H]1O[C@@H]1O[C@H](C)C[C@H](N(C)C)[C@H]1O` are 64 µg/mL (≈ 77.6 µM) and 1 µg/mL (≈ 1.21 µM).
Taken in the same sequence, the figures for `CO[C@]1(C)C[C@@H](C)[C@H](O)[C@H](C)CN(C)C[C@@H](COCc2ccccc2)OC(=O)[C@H](C)[C@@H](O[C@H]2C[C@@](C)(OC)[C@@H](O)[C@H](C)O2)[C@H](C)[C@H]1O[C@@H]1O[C@H](C)C[C@H](N(C)C)[C@H]1O` were 64 µg/mL (≈ 77.6 µM) and 1 µg/mL (≈ 1.21 µM).
Taken in the same sequence, the figures for `CO[C@]1(C)C[C@@H](C)[C@H](O)[C@H](C)CN(C)C[C@H](COCc2ccccc2)OC(=O)[C@H](C)[C@@H](O[C@H]2C[C@@](C)(OC)[C@@H](O)[C@H](C)O2)[C@H](C)[C@H]1O[C@@H]1O[C@H](C)C[C@H](N(C)C)[C@H]1O` were 128 µg/mL (≈ 155 µM) and 0.06 µg/mL (≈ 0.0727 µM).
Regarding `CO[C@]1(C)C[C@@H](C)[C@H](O)[C@H](C)CN(C)[C@@H](CCOCc2ccccc2)COC(=O)[C@H](C)[C@@H](O[C@H]2C[C@@](C)(OC)[C@@H](O)[C@H](C)O2)[C@H](C)[C@H]1O[C@@H]1O[C@H](C)C[C@H](N(C)C)[C@H]1O`, the minimum inhibitory concentration (MIC) in test [1] was 64 µg/mL (≈ 76.3 µM); in test [2] it was 1 µg/mL (≈ 1.19 µM).
On the same counts, the results for `CO[C@]1(C)C[C@@H](C)[C@H](O)[C@H](C)CN(C)C[C@H](c2ccccc2)OC(=O)[C@H](C)[C@@H](O[C@H]2C[C@@](C)(OC)[C@@H](O)[C@H](C)O2)[C@H](C)[C@H]1O[C@@H]1O[C@H](C)C[C@H](N(C)C)[C@H]1O` are greater than 128 µg/mL and 0.5 µg/mL (≈ 0.64 µM).
Consider `CO[C@]1(C)C[C@@H](C)[C@H](O)[C@H](C)CN(C)C[C@H](CCOCc2ccccc2)OC(=O)[C@H](C)[C@@H](O[C@H]2C[C@@](C)(OC)[C@@H](O)[C@H](C)O2)[C@H](C)[C@H]1O[C@@H]1O[C@H](C)C[C@H](N(C)C)[C@H]1O`, for which the MIC in test [1] is 128 µg/mL (≈ 153 µM); in test [2] it was 0.12 µg/mL (≈ 0.143 µM).
On the same counts, the results for `CO[C@]1(C)C[C@@H](C)[C@H](O)[C@H](C)CN(C)C[C@H](COc2ccccc2)OC(=O)[C@H](C)[C@@H](O[C@H]2C[C@@](C)(OC)[C@@H](O)[C@H](C)O2)[C@H](C)[C@H]1O[C@@H]1O[C@H](C)C[C@H](N(C)C)[C@H]1O` are 32 µg/mL (≈ 39.5 µM) and 0.25 µg/mL (≈ 0.308 µM).
Turning to `CO[C@]1(C)C[C@@H](C)[C@H](O)[C@H](C)CN(C)C[C@H](COc2ccccc2-c2ccccc2)OC(=O)[C@H](C)[C@@H](O[C@H]2C[C@@](C)(OC)[C@@H](O)[C@H](C)O2)[C@H](C)[C@H]1O[C@@H]1O[C@H](C)C[C@H](N(C)C)[C@H]1O`, the values for the MIC in test [1] and in test [2] were 16 µg/mL (≈ 18 µM) and 0.5 µg/mL (≈ 0.564 µM), respectively.
As for `CO[C@]1(C)C[C@@H](C)[C@H](O)[C@H](C)CN(C)C[C@H](COc2cccc(-c3ccccc3)c2)OC(=O)[C@H](C)[C@@H](O[C@H]2C[C@@](C)(OC)[C@@H](O)[C@H](C)O2)[C@H](C)[C@H]1O[C@@H]1O[C@H](C)C[C@H](N(C)C)[C@H]1O`, the MIC in test [1] was 16 µg/mL (≈ 18 µM); in test [2], 1 µg/mL (≈ 1.13 µM).
`CO[C@]1(C)C[C@@H](C)[C@H](O)[C@H](C)CN(C)C[C@H](COc2ccc(-c3ccccc3)cc2)OC(=O)[C@H](C)[C@@H](O[C@H]2C[C@@](C)(OC)[C@@H](O)[C@H](C)O2)[C@H](C)[C@H]1O[C@@H]1O[C@H](C)C[C@H](N(C)C)[C@H]1O`: the values for the MIC in test [1] and in test [2] were 8 µg/mL (≈ 9.02 µM) and 1 µg/mL (≈ 1.13 µM), respectively.
As to `CO[C@]1(C)C[C@@H](C)[C@H](O)[C@H](C)CN(C)C[C@H](COc2ccc(-c3cccnc3)cc2)OC(=O)[C@H](C)[C@@H](O[C@H]2C[C@@](C)(OC)[C@@H](O)[C@H](C)O2)[C@H](C)[C@H]1O[C@@H]1O[C@H](C)C[C@H](N(C)C)[C@H]1O`, the figures for the MIC in test [1] and in test [2] were 64 µg/mL (≈ 72.1 µM) and 0.5 µg/mL (≈ 0.563 µM), respectively.
In the case of `CO[C@]1(C)C[C@@H](C)[C@H](O)[C@H](C)CN(C)C[C@H](COc2ccc(-c3ccccn3)cc2)OC(=O)[C@H](C)[C@@H](O[C@H]2C[C@@](C)(OC)[C@@H](O)[C@H](C)O2)[C@H](C)[C@H]1O[C@@H]1O[C@H](C)C[C@H](N(C)C)[C@H]1O`, the minimum inhibitory concentration (MIC) was determined as 16 µg/mL (≈ 18 µM) in test [1] and 0.25 µg/mL (≈ 0.281 µM) in test [2].
Taken in the same sequence, the figures for `CO[C@]1(C)C[C@@H](C)[C@H](O)[C@H](C)CN(C)CCOC(=O)C(C)C(=O)[C@H](C)[C@H]1O[C@@H]1O[C@H](C)C[C@H](N(C)C)[C@H]1O` (mixture of isomers) were greater than 128 µg/mL and greater than 128 µg/mL.
In the case of `CC[C@H]1OC(=O)[C@H](C)[C@@H](O[C@H]2C[C@@](C)(OC)[C@@H](O)[C@H](C)O2)[C@H](C)[C@@H](O[C@@H]2O[C@H](C)C[C@H](N(C)C)[C@H]2O)[C@](C)(OC)C[C@@H](C)C(=O)[C@H](C)[C@@H](O)[C@]1(C)O` [CLARITHROMYCIN], the MIC in test [1] is greater than 128 µg/mL; in test [2] it was 0.03 µg/mL (≈ 0.0401 µM).
On the same counts, the results for `CC[C@H]1OC(=O)[C@H](C)C(=O)[C@H](C)[C@@H](O[C@@H]2O[C@H](C)C[C@H](N(C)C)[C@H]2O)[C@](C)(OC)C[C@@H](C)C(=O)[C@H](C)[C@H]2N(CCCCn3cnc(-c4cccnc4)c3)C(=O)O[C@]12C` [TELITHROMYCIN] are greater than 128 µg/mL and 4 µg/mL (≈ 4.93 µM).

These data come from ChEMBL document CHEMBL2146424, “Synthesis and structure-activity relationship of a novel class of 15-membered macrolide antibiotics known as '11a-azalides'” (2012).
